Assay results taken from ChEMBL document CHEMBL4613300, “Pharmacophore-Based Virtual Screening for Identification of Negative Modulators of GLI1 as Potential Anticancer Agents” (ACS Med Chem Lett, 2020).
Activity calls are given as the source filed them. The rule behind the calls is not given here.

Columns and labels:
[1] = target: T1, Zinc finger protein GLI1 (Mus musculus) (UniProt P47806); assay: Inhibition of GLI1 transcriptional activity in HH-responsive mouse NIH3T3 cells assessed as reduction in SAG-induced luciferase activity at 5 uM incubated for 48 hrs by luciferase reporter gene assay relative to control; format: cell-based
T1 sequence (whole entry): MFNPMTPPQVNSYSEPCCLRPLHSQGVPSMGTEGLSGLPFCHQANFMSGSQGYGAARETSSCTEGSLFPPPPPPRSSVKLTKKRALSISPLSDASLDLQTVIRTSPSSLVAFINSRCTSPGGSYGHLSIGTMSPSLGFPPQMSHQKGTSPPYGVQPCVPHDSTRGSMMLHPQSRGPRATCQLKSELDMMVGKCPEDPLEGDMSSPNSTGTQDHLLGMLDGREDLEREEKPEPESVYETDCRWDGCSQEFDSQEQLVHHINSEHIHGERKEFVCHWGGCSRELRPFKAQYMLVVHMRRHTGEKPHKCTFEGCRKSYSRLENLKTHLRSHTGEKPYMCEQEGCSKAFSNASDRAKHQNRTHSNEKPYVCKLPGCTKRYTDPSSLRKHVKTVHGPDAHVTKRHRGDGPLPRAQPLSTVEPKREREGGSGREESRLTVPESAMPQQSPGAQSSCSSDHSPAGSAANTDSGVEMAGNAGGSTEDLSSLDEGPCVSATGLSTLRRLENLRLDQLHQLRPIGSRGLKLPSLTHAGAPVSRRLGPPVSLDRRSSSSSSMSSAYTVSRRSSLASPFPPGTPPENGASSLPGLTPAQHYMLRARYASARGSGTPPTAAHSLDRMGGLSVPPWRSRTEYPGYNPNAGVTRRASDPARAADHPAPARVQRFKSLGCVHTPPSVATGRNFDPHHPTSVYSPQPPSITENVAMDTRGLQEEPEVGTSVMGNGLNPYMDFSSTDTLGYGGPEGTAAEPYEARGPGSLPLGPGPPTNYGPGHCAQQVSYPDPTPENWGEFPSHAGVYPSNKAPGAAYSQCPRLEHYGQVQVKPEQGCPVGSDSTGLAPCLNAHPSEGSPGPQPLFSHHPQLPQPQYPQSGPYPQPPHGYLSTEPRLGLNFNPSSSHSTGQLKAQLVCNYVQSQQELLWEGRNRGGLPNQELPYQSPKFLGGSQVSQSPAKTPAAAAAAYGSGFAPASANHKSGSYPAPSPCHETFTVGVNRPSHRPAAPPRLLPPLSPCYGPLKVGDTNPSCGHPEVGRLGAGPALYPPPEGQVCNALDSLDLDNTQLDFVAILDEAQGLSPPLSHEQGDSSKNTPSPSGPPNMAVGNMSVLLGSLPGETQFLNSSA
Outline: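 HH-responsive NIH3T3 cells carrying a GLI-dependent firefly luciferase reporter with renilla control, treated 48 h with 100 nM SAG plus compound (5 μM). Firefly/renilla ratio normalised to SAG-only cells set at 100%, reported as percent inhibition.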

A-375 [2] = assay: Antiproliferative activity against human A375 cells assessed as reduction in cell viability incubated for 72 hrs by trypan blue or crystal violet staining based assay; format: functional
[3] = target: T1, Zinc finger protein GLI1 (Mus musculus); assay: Inhibition of GLI1 transcriptional activity in HH-responsive mouse NIH3T3 cells assessed as reduction in GLI1 protein expression at 5 uM incubated for 48 hrs in presence of SAG by Western blot analysis; format: cell-based
Outline: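 Murine NIH3T3 cells given 100 nM SAG plus compound (5 μM) or DMSO for 48 h. Endogenous GLI1 protein measured by Western blot with HSP90 as loading control, band quantified against SAG-treated cells.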

Daoy = assay: Antiproliferative activity against human DaOY cells assessed as reduction in cell viability incubated for 72 hrs by trypan blue or crystal violet staining based assay; format: functional
[4] = target: T2, Zinc finger protein GLI1 (Homo sapiens) (UniProt P08151); assay: Inhibition of GLI1 transcriptional activity in human A375 cells assessed as downregulation of HIP1 mRNA expression at 5 uM incubated for 48 hrs by qPCR analysis; format: cell-based; details: A-375
T2 sequence (whole entry): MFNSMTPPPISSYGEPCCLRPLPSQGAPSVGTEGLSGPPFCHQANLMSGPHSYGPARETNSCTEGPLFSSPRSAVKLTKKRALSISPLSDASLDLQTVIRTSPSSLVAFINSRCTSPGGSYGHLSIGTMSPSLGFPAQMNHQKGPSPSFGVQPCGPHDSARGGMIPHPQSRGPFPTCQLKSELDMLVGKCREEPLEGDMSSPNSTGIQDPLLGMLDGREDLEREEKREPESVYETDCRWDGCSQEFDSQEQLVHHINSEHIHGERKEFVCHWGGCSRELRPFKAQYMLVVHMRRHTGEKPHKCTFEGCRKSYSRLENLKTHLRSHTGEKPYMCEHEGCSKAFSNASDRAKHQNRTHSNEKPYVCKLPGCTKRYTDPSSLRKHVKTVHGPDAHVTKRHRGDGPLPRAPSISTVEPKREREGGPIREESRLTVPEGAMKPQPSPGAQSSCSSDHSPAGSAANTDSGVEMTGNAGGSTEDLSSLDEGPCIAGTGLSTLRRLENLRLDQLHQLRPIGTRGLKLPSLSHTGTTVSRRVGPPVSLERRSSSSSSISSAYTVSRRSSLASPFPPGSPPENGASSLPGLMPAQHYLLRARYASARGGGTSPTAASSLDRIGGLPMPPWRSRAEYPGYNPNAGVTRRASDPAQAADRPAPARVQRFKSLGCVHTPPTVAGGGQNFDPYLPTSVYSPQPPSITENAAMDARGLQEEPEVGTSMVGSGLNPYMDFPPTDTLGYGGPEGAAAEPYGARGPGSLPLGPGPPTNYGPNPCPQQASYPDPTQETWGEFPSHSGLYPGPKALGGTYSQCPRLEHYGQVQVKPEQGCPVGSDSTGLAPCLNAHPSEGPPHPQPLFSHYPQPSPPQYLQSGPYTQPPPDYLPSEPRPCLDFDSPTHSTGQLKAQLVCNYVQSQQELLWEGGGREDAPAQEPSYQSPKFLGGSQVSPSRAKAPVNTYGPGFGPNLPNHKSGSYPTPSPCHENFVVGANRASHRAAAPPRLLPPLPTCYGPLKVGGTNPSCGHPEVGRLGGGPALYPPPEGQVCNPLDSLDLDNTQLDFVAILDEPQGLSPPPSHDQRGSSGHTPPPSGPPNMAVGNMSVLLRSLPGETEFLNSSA
Outline: (§1)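 A375 cells treated with compound (5 μM) or DMSO for 48 h. mRNA measured by qPCR as gene/(mean of HPRT and EIF2α) ratio, DMSO control set to 1. Mean ± SD.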

MCF-10A = assay: Cytotoxicity against human MCF10A cells assessed as reduction in cell viability incubated for 72 hrs by trypan blue or crystal violet staining based assay
[5] = target: T2, Zinc finger protein GLI1 (Homo sapiens); assay: Inhibition of GLI1 transcriptional activity in human A375 cells assessed as downregulation of GLI1 mRNA expression at 5 uM incubated for 48 hrs by qPCR analysis; format: cell-based; details: A-375; outline: as §1
[6] = target: T2, Zinc finger protein GLI1 (Homo sapiens); assay: Inhibition of GLI1 transcriptional activity in human A375 cells assessed as downregulation of Cyclin D1 mRNA expression at 5 uM incubated for 48 hrs by qPCR analysis; format: cell-based; details: A-375; outline: as §1
[7] = target: T2, Zinc finger protein GLI1 (Homo sapiens); assay: Inhibition of GLI1 transcriptional activity in human A375 cells assessed as downregulation of GLI2 mRNA expression at 5 uM incubated for 48 hrs by qPCR analysis; format: cell-based; details: A-375; outline: as §1
[8] = target: T2, Zinc finger protein GLI1 (Homo sapiens); assay: Inhibition of GLI1 transcriptional activity in human A375 cells assessed as downregulation of PTCH1 mRNA expression at 5 uM incubated for 48 hrs by qPCR analysis; format: cell-based; details: A-375; outline: as §1
A-375 [9] = assay: Antiproliferative activity against human A375 cells transfected with lentivrus-encoding shRNA against GLI2 assessed as reduction in cell viability incubated for 72 hrs by trypan blue or crystal violet staining based assay; format: functional
Outline: (§2)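 A375 melanoma cells transduced with control lentivirus (LV-c), LV-shGLI1 or LV-shGLI2, with knockdown checked by Western blot (HSP90 loading control). Cells treated with DMSO or compound at the indicated doses for 72 h, then viability read. Values are mean ± SD of at least three independent experiments.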

A-375 [10] = assay: Antiproliferative activity against human A375 cells transfected with lentivrus-encoding shRNA against GLI1 assessed as reduction in cell viability incubated for 72 hrs by trypan blue or crystal violet staining based assay; format: functional; outline: as §2
[11] = Homo sapiens, A-375, 72 h, read-out: IC50
[12] = Homo sapiens, Daoy, 72 h, read-out: IC50

Row | Compound | inhibition [1] | IC50 (A-375 [2]; [11]) | inhibition [3] | IC50 (Daoy; [12]) | other results
1 | CCOC(=O)c1c(-c2ccccc2)csc1NC(NC(C)=O)C(Cl)(Cl)Cl (centres undefined) | 38% | 5100 nM | inactive | 2.8 µM | –
2 | O=C(NC1CCCc2ccccc21)c1cnn2c(C(F)F)cc(C3CC3)nc12 (centres undefined) | 54% | 5000 nM | Active | 7.5 µM | –
3 | CCOC(=O)c1c(-c2ccccc2)csc1NC(NC(=O)c1ccccc1)C(Cl)(Cl)Cl (centres undefined) | 40% | 12000 nM | Active | 0.9 µM | inhibition [4]: Active; Activity (MCF-10A): Non-Toxic; inhibition [5]: Active; inhibition [6]: Active; inhibition [7]: Active; inhibition [8]: Active
4 | CCOC(=O)c1c(-c2ccccc2)csc1NC(NC(=O)c1ccc(Br)cc1)C(Cl)(Cl)Cl (centres undefined) | 78% | 2000 nM | Active | 3.4 µM | –
5 | O=C(NC1CCCc2ccccc21)c1cnn2c(C(F)(F)F)cc(-c3ccco3)nc12 (centres undefined) | 66% | 600 nM | Active | 5.7 µM | –
6 | O=C(c1cnn2c(C(F)F)cc(C3CC3)nc12)N(Cc1ccccc1)Cc1ccccc1 | – | – | inactive | – | –
7 | COc1cc(OC)c2c(=O)c(-c3ccc(OCC=C(C)C)c(OCC=C(C)C)c3)coc2c1 | 46% | 400 nM | Active | 0.13 µM | Activity (A-375 [9]): inactive; inhibition [4]: Active; inhibition [5]: Active; inhibition [6]: Active; Activity (A-375 [10]): inactive; inhibition [7]: Active; inhibition [8]: Active
8 | CCOC(=O)c1c(-c2ccccc2)csc1NC(NC(=O)c1ccc([N+](=O)[O-])cc1)C(Cl)(Cl)Cl (centres undefined) | 74% | 5200 nM | Active | 3.1 µM | –
9 | O=C(NCCc1ccccc1)c1cnn2c(C(F)F)cc(C3CC3)nc12 | – | – | inactive | – | –
10 | O=C(NC1CCCc2ccccc21)c1cnn2c(C(F)(F)F)cc(-c3cccs3)nc12 (centres undefined) | 49% | 1200 nM | Active | 4.4 µM | Activity (A-375 [9]): inactive; inhibition [4]: Active; Activity (MCF-10A): Non-Toxic; inhibition [5]: Active; inhibition [6]: Active; Activity (A-375 [10]): inactive; inhibition [7]: Active; inhibition [8]: Active
11 | CCOC(=O)c1c(-c2ccccc2)csc1NC(NC(=O)c1cccc2ccccc12)C(Cl)(Cl)Cl (centres undefined) | 7% | – | inactive | – | IC50 (A-375 [2]; a-375): Not Active; IC50 (Daoy; daoy): Not Active
12 | CCOC(=O)c1c(-c2ccccc2)csc1NC(NC(=O)c1ccccc1C)C(Cl)(Cl)Cl (centres undefined) | – | – | inactive | – | IC50 (A-375 [2]; a-375): Not Active; IC50 (Daoy; daoy): Not Active
13 | CCOC(=O)c1c(-c2ccccc2)csc1NC(NC(=O)c1cccc(Cl)c1)C(Cl)(Cl)Cl (centres undefined) | 81% | 6100 nM | Active | 5.5 µM | –
14 | CCOC(=O)c1c(-c2ccccc2)csc1NC(NC(=O)c1ccc(C)cc1)C(Cl)(Cl)Cl (centres undefined) | – | – | inactive | – | IC50 (A-375 [2]; a-375): Not Active; IC50 (Daoy; daoy): Not Active
15 | O=C(NC1CCCCC1)c1cnn2c(C(F)F)cc(C3CC3)nc12 | – | – | inactive | – | –
16 | CC1(C)CC(NC(=O)c2cnn3c(C(F)F)cc(C4CC4)nc23)c2ccccc2O1 (centres undefined) | 40% | 2200 nM | Active | 2.3 µM | inhibition [4]: Active; Activity (MCF-10A): Non-Toxic; inhibition [5]: Active; inhibition [6]: Active; inhibition [7]: Active; inhibition [8]: Active
17 | O=C(NC1CCOc2ccccc21)c1cnn2c(C(F)F)cc(C3CC3)nc12 (centres undefined) | – | – | inactive | – | IC50 (A-375 [2]; a-375): Not Active; IC50 (Daoy; daoy): Not Active
18 | CCOC(=O)c1c(-c2ccccc2)csc1NC(NC(=O)c1cccc(C)c1)C(Cl)(Cl)Cl (centres undefined) | – | – | inactive | – | IC50 (A-375 [2]; a-375): Not Active; IC50 (Daoy; daoy): Not Active
19 | Cc1cc(C(F)F)n2ncc(C(=O)NC3CC(C)(C)Oc4ccccc43)c2n1 (centres undefined) | 0% | – | inactive | – | IC50 (A-375 [2]; a-375): Not Active; IC50 (Daoy; daoy): Not Active
20 | CCOC(=O)c1c(-c2ccccc2)csc1NC(NC(=O)c1ccco1)C(Cl)(Cl)Cl (centres undefined) | 51% | 2700 nM | Active | 4.3 µM | –
21 | COc1c(O)cc2oc3cc(O)c(CC=C(C)C)c(O)c3c(=O)c2c1CC=C(C)C [MANGOSTIN] | 43% | 2700 nM | Active | 1.9 µM | –
22 | O=C(NCc1ccc2c(c1)OCO2)c1cnn2c(C(F)F)cc(C3CC3)nc12 | – | – | inactive | – | –
